From ChEMBL document CHEMBL4177752, “Discovery of Novel Schizocommunin Derivatives as Telomeric G-Quadruplex Ligands That Trigger Telomere Dysfunction and the Deoxyribonucleic Acid (DNA) Damage Response” (J Med Chem, 2018) come the findings set out here.

The IC50 is the point on the concentration scale where inhibition reaches its midpoint. A high value points to a need for much substance. The term ΔTm denotes the change in melting temperature against a reference sample. What is called Kd is the equilibrium constant for the complex coming apart.

The test system of data set [1] is Quadruplex DNA. Put plainly: Stabilization of F21T telomeric G-quadruplex DNA (unknown origin) at 1 uM in presence of non-fluorescent duplex DNA ds26 by FRET assay. Type of data set: nucleic-acid assay. In short, it runs like this:
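Competition FRET: 0.2 µM F21T with 1 µM ligand, plus or minus unlabelled duplex ds26 at 3 µM (15-fold) or 10 µM (50-fold), in 10 mM Tris-HCl pH 7.4 with 60 mM KCl. Melting monitored at 470/530 nm over 37–99 °C.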

In data set [2] the test system is SiHa. The experiment in a line: Induction of apoptosis in human SiHa cells after 96 hrs by annexin V-FITC/propidium iodide staining-based flow cytometric method. Type of data set: functional, cell-based. In short, it runs like this: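 SiHa cells were treated with compound or DMSO for 96 h, washed, resuspended in binding buffer, and stained with Annexin V-FITC and PI for 15 min in the dark. Apoptotic percentage was measured by flow cytometry; mean ± SEM.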

The subject of data set [3] is U2OS. Put plainly: Antiproliferative activity against human U2OS cells after 48 hrs by MTT assay. Type of data set: functional, cell-based. In short, it runs like this: (§1)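 Cells seeded at 5.0×10^3 per well and exposed to a range of compound concentrations for 48 h. MTT (2.5 mg/mL solution) was then added for 4 h, formazan was dissolved in DMSO, and OD was read at 570 nm. HL-60 was grown in RPMI-1640 with 10% FBS, the other lines in DMEM with 10% FBS, at 37 °C and 5% CO2. Triplicates; IC50 taken from mean OD versus concentration curves.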
In general terms: Tetrazolium dyes change colour on reduction, which living cells bring about.

Data set [4] concerns Quadruplex DNA. Put plainly: Stabilization of telomeric G-quadruplex DNA in human SiHa cells assessed as induction of telomere uncapping by measuring formation of anaphase bridge at 1 uM after 48 hrs by DAPI staining-based laser scanning microscopic method. Type of data set: cell-based. In short, it runs like this:
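SiHa cells were treated with 1 µM compound for 48 h, fixed in 2% formaldehyde/0.2% glutaraldehyde for 15 min, and stained with 2 µg/mL DAPI at 37 °C for 3 h. Confocal imaging followed. Anaphase-bridge frequency is the fraction of cells with bridges; at least 50 anaphase cells per experiment.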

Data set [5] relates to Quadruplex DNA. The experiment in a line: Stabilization of telomeric G-quadruplex DNA in human SiHa cells assessed as increase in BG4 foci per nucleus at 2 uM after 24 hrs by DAPI staining-based immunofluorescence method relative to control. Type of data set: cell-based. In short, it runs like this:
(§2)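 Cells were treated 24 h with 2 µM compound or 0.1% DMSO, then fixed (4% paraformaldehyde), permeabilized (0.5% Triton X-100) and blocked (5% goat serum). Staining used BG4 (80 ng/µL, 37 °C 3 h) with anti-FLAG, and/or γ-H2AX, TRF2 or POT1 antibodies at 4 °C overnight. Alexa 488/555 secondaries and DAPI followed. Foci or co-localized foci per nucleus were counted by confocal microscopy; mean ± SEM, two-tailed unpaired t test.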

The test system of data set [6] is Quadruplex DNA. The experiment in a line: Stabilization of telomeric G-quadruplex DNA in human SiHa cells assessed as increase in phosphorylated ATR expression after 48 hrs by Western blot method. Type of data set: cell-based. In short, it runs like this:
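SiHa cells were treated with compound for 48 h and lysed in RIPA buffer. 20 µg protein was run on 10% SDS-PAGE and transferred to PVDF. Blots were blocked in 3% BSA, probed with primary antibodies (1:1,000, 4 °C 16 h) for p-ATR, p-CHK1 and p-P53, then secondaries (1:2,000, 2 h at room temperature).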
On the technique in general: A western blot detects proteins with antibodies after separation by electrophoresis.

Data set [7] has as its system U2OS. The experiment in a line: Cell cycle arrest in human U2OS cells assessed as accumulation at G2/M phase at 1 uM after 12 hrs by propidium iodide staining-based flow cytometric method. Type of data set: functional. In short, it runs like this: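 SiHa or U2OS cells (2.0×10^5 per well) were treated with compound or DMSO for 12 h, fixed in ice-cold 70% ethanol overnight, and stained with 50 µg/mL PI plus RNase A for 30 min at room temperature in the dark. 10,000 events were collected by flow cytometry to give the phase distribution.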

Data set [8] in a line: Stabilization of F10T hairpin duplex DNA (unknown origin) assessed as change in melting temperature at 1 uM by FRET assay. In short, it runs like this:
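FRET melting: 0.2 µM F21T or F10T (FAM/TAMRA-labelled), with or without 1.0 µM ligand, in 10 mM Tris-HCl pH 7.4 with 60 mM KCl. Excitation 470 nm, emission 530 nm, read every 1 °C from 37–99 °C at 1 °C/min with a 30 s hold. ΔTm = Tm(DNA+ligand) − Tm(DNA).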

The subject of data set [9] is Quadruplex DNA. Put plainly: Stabilization of telomeric G-quadruplex DNA in human SiHa cells assessed as induction of DNA damage response by measuring gamma-H2AX foci formation per nucleus at 2 uM after 24 hrs by DAPI staining-based immunofluorescence method relative to control. Type of data set: cell-based. In short, it runs like this: as §2
Data set [10] concerns SiHa. The experiment in a line: Effect on POT1 expression in human SiHa cells at 1 uM after 48 hrs by Western blot method. Type of data set: functional, cell-based.
Data set [11] addresses Quadruplex DNA. Put plainly: Binding affinity to HTG21 telomeric G-quadruplex DNA (unknown origin) by SPR method. Type of data set: nucleic-acid assay. In short, it runs like this: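 SPR: biotinylated HTG21 or hairpin DNA (200 nM) was folded in 50 mM Tris-HCl pH 7.4 with 100 mM KCl and captured to about 1,000 RU on an NLC chip against a blank reference cell. Ligand at 0.625–40 µM was injected at 25 µL/min (400 s association, 300 s dissociation) at 25 °C. The chip was regenerated with 1 M KCl and blank sensorgrams were subtracted.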
(In general: SPR reads the build-up and loss of mass on a sensor chip optically.)

Data set [12] relates to Quadruplex DNA. Put plainly: Stabilization of telomeric G-quadruplex DNA in human SiHa cells assessed as delocalization of POT1 from TRF2 foci at 2 uM after 24 hrs by DAPI staining-based double immunofluorescence method. Type of data set: cell-based. In short, it runs like this:
as §2

For data set [13], the system named is Mus musculus. Put plainly: Toxicity in BALB/C-nu/nu mouse xenografted with human SiHa cells assessed as decrease in body weight at 10 to 20 mg/kg, ip administered daily for 3 weeks measured everyday during compound dosing. Type of data set: organism-based. As to conditions: in vivo, 504 h. In short, it runs like this:
(§3)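 SiHa cells (1×10^7 per 100 µL, serum-free DMEM) were injected subcutaneously. Grown tumors were divided into pieces and implanted into BALB/C-nu/nu mice. Caliper volume (1/2 × L × W²) and body weight were recorded daily; tumors were weighed at the end.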

The subject of data set [14] is SiHa. Put plainly: Antitumor activity against human SiHa cells xenografted in BALB/C-nu/nu mouse assessed as tumor growth inhibition at 20 mg/kg, ip administered daily for 3 weeks measured post last dose relative to vehicle-treated control. As to conditions: 504 h, read-out: TGI. Type of data set: functional. In short, it runs like this:
as §3

For data set [15], the system named is HL-60. The experiment in a line: Antiproliferative activity against human HL60 cells after 48 hrs by MTT assay. Type of data set: functional, cell-based. The settings on record: HL-60, 48 h. In short, it runs like this:
as §1

In data set [16] the test system is HeLa. The experiment in a line: Antiproliferative activity against human HeLa cells after 48 hrs by MTT assay. Type of data set: functional, cell-based. In short, it runs like this:
as §1

The subject of data set [17] is A549. The experiment in a line: Antiproliferative activity against human A549 cells after 48 hrs by MTT assay. Type of data set: functional, cell-based. As to conditions: A549, 48 h. In short, it runs like this: as §1
The test system of data set [18] is Quadruplex DNA. Put plainly: Stabilization of telomeric G-quadruplex DNA in human U2OS cells assessed as induction of DNA damage response by measuring gamma-H2AX foci formation per nucleus at 2 uM after 24 hrs by DAPI staining-based immunofluorescence method. Type of data set: cell-based. In short, it runs like this: as §2
Data set [19] deals with Quadruplex DNA. The experiment in a line: Stabilization of telomeric G-quadruplex DNA in human U2OS cells assessed as induction of DNA damage response by measuring co-localization of gamma-H2AX and TRF2 foci per nucleus at 2 uM after 24 hrs by DAPI staining-based double immunofluorescence method. Type of data set: cell-based. In short, it runs like this:
as §2

Active and inactive are the calls of the source. The rule behind the calls is not given here.

`CN(C)CCCNc1cc2nc(/C=C3\C(=O)Nc4cc(N5CCN(C)CC5)ccc43)[nH]c(=O)c2cc1F`: the result in data set [1], in data set [4], in data set [7], in data set [12], in [18] and in data set [19] was Active. Further, the Activity result is “Dose-dependent effect” in data set [2], “Dose-dependent effect” in data set [6] and “Non-Toxic” in data set [13]. For the same compound, the IC50 in data set [3] was 3.2 µM; in data set [15], 2.5 µM; in data set [16], 3.8 µM; in data set [17], 9.1 µM. Besides, the fold change (FC) in [5] amounted to 2; in data set [9], 3. The thermal shift (ΔTm) in data set [8] came to 0.1 °C. Further, the outcome in data set [10] was inactive. Moreover, in [11], the equilibrium dissociation constant (Kd) was determined as 8.1 µM. For the same compound, the inhibition in vivo at 20 mg/kg in data set [14] turned out to be 65.2%.
